The source made the active and inactive calls. The rule behind the calls is not given here.
Key:
[1] = system: Chlamydia pneumoniae; assay: Antimicrobial activity against Chlamydia pneumoniae infected in HEp-2 cells assessed as growth inhibition at 2 uM pretreated for 1 hr before infection; type: functional, organism-based
In short: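 Before infecting HEp-2 cells, the bacteria were pretreated with 2 µM RU486 for 1 h or left untreated. Cells were then cultured with or without RU486 2 µM or cycloheximide 1 µg/ml. Infective progeny in 72 h lysates was assessed by IFU assay. Means ± SD of three experiments.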

[2] = system: Chlamydia pneumoniae; assay: Antimicrobial activity against Chlamydia pneumoniae infected in HEp-2 cells at 20 uM; type: functional, organism-based
[3] = Cmax in pregnant women at 800 mg, po; type: ADME, organism-based; parameters: dose 800 mg, route oral; conditions: female, human, in vivo
[4] = system: Chlamydia pneumoniae; assay: Antimicrobial activity against Chlamydia pneumoniae infected in HEp-2 cells at 2 uM after 72 hrs in presence of cycloheximide; type: functional, organism-based
In short: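 Infected HEp-2 cells were held 72 h with RU486 2 µM and/or cycloheximide 0.1 to 10 µg/ml, with untreated and ethanol controls. Infective progeny in cell lysates was counted by IFU assay on HEp-2 monolayers with FITC anti-Chlamydia antibody staining. Means ± SD of three experiments.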

[5] = Cytotoxicity against human Hep2 cells at 20 uM; type: cell-based; conditions: hep-2, 20 µM
[6] = system: Chlamydia pneumoniae; assay: Antimicrobial activity against Chlamydia pneumoniae infected in HEp-2 cells assessed as a reduction in 16S rRNA transcript at 2 uM after 72 hrs by RT-PCR in presence of cycloheximide; type: functional, organism-based
In short: (§1)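 Infected HEp-2 cells (5 x 10^5 cells/well) were treated with RU486 2 µM with or without cycloheximide 1 µg/ml. Total RNA was extracted at harvest. C. pneumoniae 16S rRNA was quantified by real-time RT-PCR (50 cycles, melt-curve check), and copies per reaction were taken from a standard curve of diluted C. pneumoniae DNA. Means ± SD, three experiments.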

[7] = Cytotoxicity against human Hep2 cells at >2 uM; type: cell-based; conditions: hep-2
[8] = system: Chlamydia pneumoniae; assay: Antimicrobial activity against Chlamydia pneumoniae infected in HEp-2 cells assessed as a reduction in 16S rRNA transcript at 2 uM after 24 hrs by RT-PCR in presence of cycloheximide; type: functional, organism-based; in short: as §1
[9] = system: Chlamydia pneumoniae; assay: Antimicrobial activity against Chlamydia pneumoniae infected in HEp-2 cells assessed as a reduction in 16S rRNA transcript at 2 uM after 72 hrs by RT-PCR; type: functional, organism-based; in short: as §1
[10] = system: Chlamydia pneumoniae; assay: Antimicrobial activity against Chlamydia pneumoniae infected in HEp-2 cells assessed as a reduction in 16S rRNA transcript at 2 uM after 24 hrs by RT-PCR; type: functional, organism-based; in short: as §1
[11] = system: Chlamydia pneumoniae; assay: Antimicrobial activity against Chlamydia pneumoniae infected in HEp-2 cells 0.02 to 2 uM after 72 hrs; type: functional, organism-based
In short: (§2)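 HEp-2 cells were infected with C. pneumoniae (MOI 10, centrifuged at 800 x g for 1 h at room temperature) and washed. They were seeded at 5 x 10^4 cells/well and cultured 72 h with RU486 (0.02 to 2 µM; ethanol vehicle control). Freeze-thaw lysates were serially diluted 10-fold onto HEp-2 monolayers, spun, grown 72 h at 37°C with cycloheximide 1 µg/ml, and FITC anti-Chlamydia stained for IFU counts. Means of three experiments.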

[12] = system: Chlamydia pneumoniae; assay: Antimicrobial activity against Chlamydia pneumoniae infected in HEp-2 cells; type: functional, organism-based; in short: as §2
[13] = system: Chlamydia pneumoniae; assay: Antimicrobial activity against Chlamydia pneumoniae infected in HEp-2 cells assessed as inhibition of bacterial replication at 2 uM after 24 hrs; type: functional, organism-based
In short: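 Time course: infected HEp-2 cells (MOI 10, centrifugation-assisted) were incubated with or without 2 µM RU486 for up to 72 h. At each time point, infective progeny in freeze-thaw lysates was titrated on fresh HEp-2 monolayers by IFU assay (72 h with cycloheximide 1 µg/ml, FITC anti-Chlamydia staining). Means ± SD, three experiments.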

[14] = system: Chlamydia pneumoniae; assay: Antimicrobial activity against Chlamydia pneumoniae infected in HEp-2 cells at 2 uM after 72 hrs; type: functional, organism-based; in short: as §2

With `CC#C[C@]1(O)CC[C@H]2[C@@H]3CCC4=CC(=O)CCC4=C3[C@@H](c3ccc(N(C)C)cc3)C[C@@]21C` [MIFEPRISTONE] the Activity [1] was “inactive”, the Activity [2] was “Active” and the Cmax [3] was 2500 ng/mL. The Activity [4] was “Active”, the Activity [5] was “Toxic” and the Activity [6] was “inactive”. The Activity [7] was “Toxic”, the Activity [8] was “inactive” and the Activity [9] was “Active”. For the same compound, the Activity [10] was “Active”, the Activity [11] was “Dose-dependent effect” and the Activity [12] was “Active”. For the same compound, the inhibition [13] was “Active” and the Activity [14] was “Active”.

Source: ChEMBL document CHEMBL1275416, “Chlamydia pneumoniae growth inhibition in cells by the steroid receptor antagonist RU486 (mifepristone)” (Antimicrob Agents Chemother, 2008)
